Measurements published in ChEMBL document CHEMBL1154573, “New 7,20:14,20-diepoxy ent-kauranoids from Isodon xerophilus” (J Nat Prod, 2000).
In brackets after ≈: the same amount, converted by molar mass.

Experiments:
Type in all cases: functional, cell-based
[1] = tested on: K562; test: Cytotoxicity against human K562 cells after 48 hrs by MTT assay; conditions: K562, 48 h
In short: (§1)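 MTT reduction assay. Cells in log-phase growth were seeded at 4 × 10⁴ cells/mL and exposed in four replicates to drug at 10⁻⁴–10⁻⁸ mol/L for 48 h at 37 °C in humidified 5% CO₂. MTT (5 mg/mL solution) was then added for a further 4 h. Formazan was dissolved in 10% SDS–5% isobutanol–HCl for 12 h at room temperature. OD was read at 570 and 630 nm, and IC50 was derived. Negative controls were saline or 1% or 0.1% DMSO.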

[2] = tested on: HL-60; test: Cytotoxicity against human HL60 cells after 48 hrs by MTT assay; conditions: HL-60, 48 h; in short: as §1
[3] = tested on: MKN-28; test: Cytotoxicity against human MKN28 cells after 48 hrs by MTT assay; conditions: MKN-28, 48 h; in short: as §1
[4] = Cytotoxicity against human HCT cells after 48 hrs by MTT assay; in short: as §1

| SMILES | IC50 [1] [µg/mL] | IC50 [2] [µg/mL] | IC50 [3] [µg/mL] | IC50 [4] [µg/mL] |
| --- | --- | --- | --- | --- |
| C=C1C(=O)[C@@]23[C@@H]4O[C@H]5O[C@@]2(O)[C@@H](O)[C@@H]2C(C)(C)CCC[C@]52[C@@H]3[C@@H](O)C[C@@H]14 [MACROCALIN B] | 8.07 (≈ 22.3 µM) | 2.05 (≈ 5.66 µM) | 1.68 (≈ 4.64 µM) | – |
| O=C1c2c(O)ccc(O)c2C(=O)c2c(NCCNCCO)ccc(NCCNCCO)c21 [MITOXANTRONE] | 0.0334 (≈ 0.0751 µM) | 0.29 (≈ 0.652 µM) | 0.02 (≈ 0.045 µM) | 1.54 (≈ 3.46 µM) |
| C=C1C(=O)[C@@]23[C@@H]4O[C@H]5O[C@@]2(O)[C@@H](O)[C@@H]2C(C)(C)CCC[C@]52[C@@H]3[C@@H](OC(C)=O)C[C@@H]14 [XEROPHILUSIN A] | 2.22 (≈ 5.49 µM) | 0.45 (≈ 1.11 µM) | 0.12 (≈ 0.297 µM) | – |
| C=C1C(=O)[C@@]23[C@@H]4O[C@H]5O[C@@]2(O)[C@@H](O)[C@@H]2C(C)(C)CCC[C@]52[C@@H]3CC[C@@H]14 [XEROPHILUSIN B] | 0.73 (≈ 2.11 µM) | 0.29 (≈ 0.837 µM) | 0.17 (≈ 0.491 µM) | – |
